According to ChEMBL document CHEMBL2062416, “Synthesis and biological evaluation of some novel 1-indanone thiazolylhydrazone derivatives as anti-Trypanosoma cruzi agents” (Eur J Med Chem, 2012):

Columns and labels:
Trypanosoma cruzi [1] = assay: Trypanocidal activity against amastigotes of Trypanosoma cruzi expressing beta-galactosidase gene infected in mouse J774 cells assessed as inhibition of parasite growth after 7 days; format: functional, organism-based; settings: J774, 168 h
Procedure, shortened: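 J774 macrophages, 5×10^3/well, infected with β-galactosidase-expressing blood trypomastigotes (clone C4) at 10:1 parasite:cell for 24 h, washed, then compounds (2–100 µM) in phenol red-free RPMI, duplicates, 7 days. Developed with 1% NP-40 and 100 µM CPRG, 4 h 37 °C, A570; uninfected ± compound wells correct colour. IC50 by linear regression of %I against log concentration.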

[2] = target: Cruzipain (Trypanosoma cruzi) (UniProt P25779); assay: Inhibition of epimastigotes of Trypanosoma cruzi cruzipain using Bz-Pro-Phe-Arg-pNA as substrate at 20 uM by spectrophotometric analysis
Sequence of Cruzipain (Trypanosoma cruzi) (P25779 123-467 limits assumed): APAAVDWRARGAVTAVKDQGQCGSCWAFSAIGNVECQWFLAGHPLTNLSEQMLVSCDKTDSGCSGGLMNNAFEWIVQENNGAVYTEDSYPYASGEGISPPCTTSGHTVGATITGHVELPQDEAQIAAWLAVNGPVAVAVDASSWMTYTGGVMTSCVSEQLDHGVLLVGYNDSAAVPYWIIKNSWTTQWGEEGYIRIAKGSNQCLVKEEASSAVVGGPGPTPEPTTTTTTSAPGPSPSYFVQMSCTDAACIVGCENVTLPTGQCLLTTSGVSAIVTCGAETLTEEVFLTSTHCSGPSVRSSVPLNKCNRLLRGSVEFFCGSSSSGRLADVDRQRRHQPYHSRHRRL
Procedure, shortened: (§1)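 Cruzipain purified from epimastigote cell-free extract by ConA-Sepharose affinity chromatography. 1 mL reaction: Tris-acetate pH 8.2 (50 µmol), 2-mercaptoethanol (10 µmol), Bz-Pro-Phe-Arg-pNA (0.3 µmol); followed at 410 nm. Compounds added in DMSO; vehicle controls with matching DMSO; E-64 reference inhibitor. Percent inhibition relative to enzyme without drug.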

Vero = assay: Cytotoxicity against african green monkey Vero cells up to 100 uM after 24 hrs by MTT assay; format: cell-based; settings: chlorocebus sabaeus
Procedure, shortened: (§2)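 Vero cells grown in MEM or RPMI with 10% FBS, penicillin, streptomycin, glutamine; seeded at 9×10^5 cells/mL, compounds (12.5–200.0 µM) added after 48 h, 24 h exposure. PBS wash, MTT at 0.5 mg/mL final, 1 h 37 °C, formazan dissolved in DMSO, A570 with blank subtraction. Repeated at least three times, four samples per assay.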

Trypanosoma cruzi [3] = assay: Trypanocidal activity against bloodstream trypomastigotes of Trypanosoma cruzi infected in mouse blood assessed as lytic effect after 24 hrs; format: functional, organism-based
Procedure, shortened: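 Blood from infected CF1 mice (Tulahuen, Tul 2) diluted to 1.5×10^6 trypomastigotes/mL; compounds 0.30–350 µM, duplicates, 24 h. Live parasites counted in Neubauer chamber; %I = [1−CDt/CDc]×100 versus untreated. IC50 by linear regression of %I on log concentration. Means ± SD of three experiments.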

[4] = target: Cruzipain (Trypanosoma cruzi) (UniProt P25779); assay: Inhibition of epimastigotes of Trypanosoma cruzi cruzipain using Bz-Pro-Phe-Arg-pNA as substrate at 10 uM by spectrophotometric analysis; procedure, shortened: as §1
Trypanosoma cruzi [5] = assay: Trypanocidal activity against epimastigotes of Trypanosoma cruzi Tulahuen 2 assessed as inhibition of parasite growth after 4 days by trypan blue staining; format: functional, organism-based; settings: Tulahuen 2, 96 h
Procedure, shortened: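 Epimastigotes (Tulahuen, Tul 2) from 5-day cultures grown at 28 °C in liver/infusion medium with hemin, started at 1.5–2.5×10^6 cells/mL, exposed 4 days to compounds (typically 1.50–15 or 0.5–2.5 µM), triplicate; benznidazole 2.50–15 µM positive control. Motile cells counted in Neubauer chamber; %I from density change versus untreated; IC50 by linear regression on log concentration.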

[6] = target: Cruzipain (Trypanosoma cruzi) (UniProt P25779); assay: Inhibition of epimastigotes of Trypanosoma cruzi cruzipain using Bz-Pro-Phe-Arg-pNA as substrate at 50 uM by spectrophotometric analysis; procedure, shortened: as §1
[7] = Cytotoxicity against african green monkey Vero cells after 24 hrs by MTT assay; format: cell-based; settings: chlorocebus sabaeus; procedure, shortened: as §2
Trypanosoma cruzi [8] = assay: Inhibition of ergosterol biosynthesis in epimastigotes of Trypanosoma cruzi assessed as ratio of squalene/ergosterol at 25 uM after 24 hrs by TLC analysis (reference value: 0.76); format: functional

Row | SMILES | inhibition [2] [%] | inhibition [4] [%] | inhibition [6] [%] | IC50 (Trypanosoma cruzi [1]) [µM] | Activity (Vero) | IC50 (Trypanosoma cruzi [3]) [µM] | IC50 (Trypanosoma cruzi [5]) [µM] | CC50 at 24 h [7] [µM] | Ratio (Trypanosoma cruzi [8])
1 | O=C(Cn1ccnc1[N+](=O)[O-])NCc1ccccc1 [BENZNIDAZOLE] |  |  |  |  |  | 30.3 | 5.39 | 82.8 | 
2 | COc1cc2c(cc1OC)/C(=N/Nc1nc(-c3ccc(Cl)cc3)cs1)CC2 |  |  |  |  | Non-toxic | 404 | 7.17 |  | 
3 | Cc1ccc2c(c1)CC/C2=N\Nc1nc(-c2ccc(Cl)cc2)cs1 |  |  |  |  | Non-toxic | 372 | 7.15 |  | 
4 | Clc1ccc(-c2csc(N/N=C3\CCc4ccccc43)n2)cc1 |  |  |  |  | Non-toxic | 308 | 8.62 |  | 
5 | CN(C/C=C/C#CC(C)(C)C)Cc1cccc2ccccc12 [TERBINAFINE] |  |  |  |  |  |  |  |  | 1.54
6 | COc1cc2c(cc1OC)/C(=N/Nc1nc(-c3ccccc3)cs1)CC2 |  |  |  |  | Non-toxic | 195 | 10.1 |  | 
7 | c1ccc(-c2csc(N/N=C3\CCc4ccccc43)n2)cc1 |  |  |  |  | Non-toxic | > 500 | 19 |  | 
8 | O=[N+]([O-])c1cccc2c1CC/C2=N\Nc1nc(-c2ccc(Cl)cc2)cs1 |  |  |  |  | Non-toxic | 597 | 17.1 |  | 
9 | Cc1ccc2c(c1)/C(=N/Nc1nc(-c3ccc(Cl)cc3)cs1)CC2 |  |  |  |  | Non-toxic | 61.1 | 8.59 |  | 
10 | Cc1ccc2c(c1)CC/C2=N\Nc1nc(-c2ccccc2)cs1 |  |  |  |  | Non-toxic | 172 | 4.69 |  | 

Further lines, with some results ahead:

Row | inhibition [2] [%] | inhibition [4] [%] | inhibition [6] [%] | SMILES | IC50 (Trypanosoma cruzi [1]) [µM] | Activity (Vero) | IC50 (Trypanosoma cruzi [3]) [µM] | IC50 (Trypanosoma cruzi [5]) [µM] | CC50 at 24 h [7] [µM] | Ratio (Trypanosoma cruzi [8])
11 | 0 | 0 | 0 | COc1cccc2c1CC/C2=N\Nc1nc(-c2ccc(Cl)cc2)cs1 | 0.84 | Non-toxic | 19.7 | 11.8 |  | 
12 | 0 | 0 | 0 | COc1cc2c(cc1OC)/C(=N/Nc1nc(-c3ccc(C)cc3)cs1)CC2 | 7.72 | Non-toxic | 69.6 | > 15 |  | 
13 | 2 | 4 | 0 | Cc1ccc(-c2csc(N/N=C3\CCc4c(C)cccc43)n2)cc1 | 0.72 | Non-toxic | 17.2 | 4.36 |  | 2.92
14 | 0 | 3 | 0 | Cc1cccc2c1CC/C2=N\Nc1nc(-c2ccccc2)cs1 | 0.68 | Non-toxic | 48.9 | 7.08 |  | 
15 | 0 | 0 | 0 | Cc1ccc(-c2csc(N/N=C3\CCc4cc(C)ccc43)n2)cc1 | 1.35 | Non-toxic | 87 | 5.24 |  | 
16 |  | 62 |  | CC(C)C[C@H](NC(=O)[C@H]1O[C@@H]1C(=O)O)C(=O)NCCCCN=C(N)N |  |  |  |  |  | 
17 | 0 | 3 | 0 | Cc1ccc2c(c1)/C(=N/Nc1nc(-c3ccccc3)cs1)CC2 | 3.96 | Non-toxic | 22.7 | 4.27 |  | 
18 | 0 | 3 | 3 | Cc1cccc2c1CC/C2=N\Nc1nc(-c2ccc(Cl)cc2)cs1 | 0.09 | Non-toxic | 20 | 4.53 |  | 1.25
19 | 0 | 3 | 0 | Cc1ccc(-c2csc(N/N=C3\CCc4ccc(C)cc43)n2)cc1 | 0.27 | Non-toxic | 49.5 | 4.08 |  | 0.8
20 | 5 | 8 | 5 | Cc1ccc(-c2csc(N/N=C3\CCc4ccccc43)n2)cc1 |  | Non-toxic | > 500 | > 15 |  | 0.76
